This note sets out measurements from ChEMBL document CHEMBL1154792, “chi-Conopeptide pharmacophore development: toward a novel class of norepinephrine transporter inhibitor (Xen2174) for pain” (J Med Chem, 2009).

The species named for this data set is Rattus norvegicus. Description: Toxicity in CCI rat pain model assessed as side effects. The class given is organism-based. The conditions noted are these: in vivo. An outline of the steps:
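Rats with unilateral sciatic chronic constriction injury received a single intrathecal bolus via an implanted cannula 14 days after surgery, with morphine and vehicle as comparators. Compound-related behavioural observations were recorded alongside von Frey paw-withdrawal testing. Three animals per analogue.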

SMILES strings stand for the structures.

In the case of `CC(C)C[C@@H]1NC(=O)[C@H](CCCCN)NC(=O)[C@H](Cc2ccc(O)cc2)NC(=O)CNC(=O)[C@@H]2CSSC[C@H](NC1=O)C(=O)N[C@@H](Cc1cnc[nH]1)C(=O)N1CC[C@H](O)[C@H]1C(=O)N[C@H](C(=O)O)CSSC[C@H](NC(=O)[C@@H](NC(=O)CNC(=O)[C@@H](N)CC(N)=O)C(C)C)C(=O)N2`, the Activity result was “Toxic”.
